According to ChEMBL document CHEMBL1135672, “QSAR evaluation of the Ch'an Su and related bufadienolides against the colchicine-resistant primary liver carcinoma cell line PLC/PRF/5(1)” (J Med Chem, 2002):
Values after ≈ are worked out from the molar mass of the structure shown.

Columns and labels:
Assay type in all cases: functional, Homo sapiens
[1] = Inhibitory activity against the primary liver carcinoma (PLC) cell line PLC/PRF/5
[2] = Inhibitory activity against Colchicine resistant parent primary liver carcinoma (PLC) cell line PLC/PRF/5
Summary of the method: (§1)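 PLC/PRF/5 cells were precultured 24 h at 37 °C in 5% CO₂ in 96-well plates, then given colchicine at 0.5 μg/mL. Test compounds were added in dilutions of 10⁻²–10⁻⁶ μg/mL and incubated 72 h at 37 °C in 5% CO₂. Survival was read by MTT. IC50 is the μg/mL giving 50% growth inhibition of the colchicine-resistant cells.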

[3] = Inhibitory activity against colchicine resistant parent primary liver carcinoma (PLC) cell line PLC/PRF/5; summary of the method: as §1

`C[C@]12CCC3C(CC[C@@H]4CC(=O)CC[C@]34C)C1=CC[C@@H]2c1ccc(=O)oc1` (some centres undefined) gave an IC50 [1] of 4.9 mg/L (≈ 13.4 µM) and an IC50 [2] of 7.8 mg/L (≈ 21.3 µM).
`CC(=O)O[C@H]1[C@H]2O[C@]23[C@@H]2CC[C@@H]4C[C@@H](OC(=O)/C=C/c5ccccc5)CC[C@]4(C)[C@H]2CC[C@]3(C)[C@H]1c1ccc(=O)oc1` showed an IC50 [3] of 9.8 mg/L (≈ 17.1 µM) and an IC50 [1] of 6.4 mg/L (≈ 11.2 µM).
`C[C@]12CCC(=O)C[C@H]1CC[C@@H]1[C@@H]2CC[C@]2(C)[C@@H](c3ccc(=O)oc3)C[C@H]3O[C@]132` showed an IC50 [3] of 9.7 mg/L (≈ 25.4 µM) and an IC50 [1] of 5.8 mg/L (≈ 15.2 µM).
Work on `C[C@]12CC[C@H](OC(=O)CCC(=O)O)C[C@H]1CC[C@@H]1[C@@H]2CC[C@]2(C)[C@@H](c3ccc(=O)oc3)CC[C@]12O` yielded an IC50 [3] of 0.51 mg/L (≈ 1.05 µM) and an IC50 [1] of 0.066 mg/L (≈ 0.136 µM).
For `CC(=O)O[C@H]1CC[C@@]2(C)[C@H](CC[C@@H]3[C@@H]2[C@H](O)C[C@]2(C)[C@@H](c4ccc(=O)oc4)CC[C@]32O)C1`, the IC50 [3] was 0.66 mg/L (≈ 1.48 µM) and the IC50 [1] was 0.06 mg/L (≈ 0.135 µM).
Compound `C[C@]12CCC3C(CC[C@@H]4C[C@@H](O)CC[C@]34C)C1=CC[C@@H]2c1ccc(=O)oc1` (some centres undefined) has an IC50 [3] of 0.9 mg/L (≈ 2.44 µM) and an IC50 [1] of 0.83 mg/L (≈ 2.25 µM).
`COC(=O)C/C=C/C1=CO[C@]23CCC1[C@@]2(C)CC[C@H]1[C@H]3CC[C@@H]2C[C@@H](OC(C)=O)CC[C@@]21C` gave an IC50 [3] of 41 mg/L (≈ 89.8 µM) and an IC50 [1] of 6.6 mg/L (≈ 14.5 µM).
`C[C@]12CC[C@H]3[C@@H](CC[C@@H]4C[C@@H](O)CC[C@@]43CO)[C@]13O[C@@H]3C[C@@H]2c1ccc(=O)oc1` gave an IC50 [3] of 8.2 mg/L (≈ 20.5 µM) and an IC50 [1] of 0.61 mg/L (≈ 1.52 µM).
`CC(=O)O[C@H]1CC[C@@]2(C)[C@H](CC[C@@H]3[C@@H]2CC[C@]2(C)[C@@H](c4ccc(=O)oc4)[C@@H](O)[C@H]4O[C@]342)C1` showed an IC50 [3] of 3.4 mg/L (≈ 7.68 µM) and an IC50 [1] of 0.098 mg/L (≈ 0.221 µM).
For `CC(=O)O[C@H]1CC[C@@]2(C)[C@H](CC[C@@H]3[C@@H]2CC[C@]2(C)[C@@H](c4ccc(=O)oc4)CC[C@]32O)C1`, the IC50 [3] was 0.009 mg/L (≈ 0.021 µM) and the IC50 [1] was 0.0002 mg/L (≈ 0.000467 µM).
`C[C@]12CC[C@H]3[C@@H](CC[C@]4(O)C[C@@H](O)CC[C@]34C=O)[C@@]1(O)CC[C@@H]2c1ccc(=O)oc1` gave an IC50 [3] of 0.00053 mg/L (≈ 0.00127 µM) and an IC50 [1] of 0.00016 mg/L (≈ 0.000384 µM).
Work on `CC(=O)O[C@H]1CC[C@@]2(C)[C@H](CC[C@@H]3[C@@H]2CC[C@]2(C)[C@@H](c4ccc(=O)oc4)[C@H](O)[C@H]4O[C@]342)C1` yielded an IC50 [3] of 7.5 mg/L (≈ 16.9 µM) and an IC50 [1] of 6.7 mg/L (≈ 15.1 µM).
With `CC(=O)O[C@H]1[C@H]2O[C@]23[C@@H]2CC[C@]4(O)C[C@@H](O)CC[C@]4(C)[C@H]2CC[C@]3(C)[C@H]1c1ccc(=O)oc1` [CINOBUFOTALIN] the IC50 [3] was 0.008 mg/L (≈ 0.0174 µM) and the IC50 [1] was 0.001 mg/L (≈ 0.00218 µM).
`C[C@]12CCC(=O)C[C@H]1CC[C@@H]1[C@@H]2CC[C@]2(C)[C@@H](c3ccc(=O)oc3)CC[C@]12O` gave an IC50 [3] of 0.61 mg/L (≈ 1.59 µM) and an IC50 [1] of 0.0093 mg/L (≈ 0.0242 µM).
Work on `CC(=O)O[C@H]1CC[C@@]2(C)[C@H](CC[C@@H]3[C@@H]2CC[C@]2(C)[C@@H](c4ccc(=O)oc4)C[C@H](O)[C@]32O)C1` yielded an IC50 [3] of 5.6 mg/L (≈ 12.6 µM) and an IC50 [1] of 0.71 mg/L (≈ 1.6 µM).
Work on `COC(=O)CCCCCCC(=O)O[C@H]1CC[C@@]2(C)[C@H](CC[C@@H]3[C@@H]2CC[C@]2(C)[C@@H](C4=CC(=O)OC4)CC[C@]32O)C1` yielded an IC50 [3] of 0.98 mg/L (≈ 1.8 µM) and an IC50 [1] of 0.53 mg/L (≈ 0.973 µM).
For `CC(=O)CC1OC2C(C1C=O)[C@@]1(C)CC[C@H]3[C@@H](CC[C@@H]4C[C@@H](O)CC[C@@]43C)[C@]13O[C@H]23` (some centres undefined), the IC50 [3] was greater than 50 mg/L and the IC50 [1] was 26 mg/L (≈ 62.4 µM).
With `COC(=O)C/C=C/C1=CO[C@]23C[C@H](OC(C)=O)C1[C@@]2(C)CC[C@H]1[C@H]3CC[C@@H]2C[C@@H](OC(C)=O)CC[C@@]21C` the IC50 [3] was 50 mg/L (≈ 97.2 µM) and the IC50 [1] was 49 mg/L (≈ 95.2 µM).
Work on `C[C@]12CC[C@H](O)C[C@H]1CC[C@@H]1[C@@H]2[C@H](O)C[C@]2(C)[C@@H](c3ccc(=O)oc3)CC[C@]12O` [GAMABUFOTALIN] yielded an IC50 [3] of 0.0008 mg/L (≈ 0.00199 µM) and an IC50 [1] of 0.00023 mg/L (≈ 0.000571 µM).
In the case of `CC(=O)O[C@H]1[C@H]2O[C@]23[C@@H]2CC[C@@H]4C[C@@H](OC(=O)CCCCCCC(=O)O)CC[C@]4(C)[C@H]2CC[C@]3(C)[C@H]1c1ccc(=O)oc1`, the IC50 [3] was 0.06 mg/L (≈ 0.1 µM) and the IC50 [1] was 0.01 mg/L (≈ 0.0167 µM).
For `CC(=O)CC1CC2C(O1)[C@H]1O[C@]13[C@@H]1CC[C@@H]4C[C@@H](O)CC[C@]4(C)[C@H]1CC[C@]23C` (some centres undefined), the IC50 [3] was greater than 50 mg/L and the IC50 [1] was 9.5 mg/L (≈ 24.5 µM).
In the case of `C[C@]12CCC3C(CC[C@@H]4C[C@@H](O)CC[C@]34C)C1=CC[C@@H]2C1=CC(=O)OC1` (some centres undefined), the IC50 [3] was 0.73 mg/L (≈ 2.05 µM) and the IC50 [1] was 0.36 mg/L (≈ 1.01 µM).
`C[C@]12CC[C@H](O)C[C@H]1CC[C@@H]1[C@@H]2CC[C@]2(C)[C@@H](c3ccc(=O)oc3)C[C@H](O)[C@]12Cl` showed an IC50 [3] of 0.82 mg/L (≈ 1.95 µM) and an IC50 [1] of 0.07 mg/L (≈ 0.166 µM).
`C[C@]12CC[C@H](O)C[C@H]1CC[C@@H]1[C@@H]2CC[C@]2(C)C3CC[C@]12OC=C3/C=C/CC(=O)O` showed an IC50 [3] greater than 50 mg/L and an IC50 [1] of 10 mg/L (≈ 25 µM).
`CC(=O)O[C@H]1CC[C@@]2(C)[C@H](CC[C@@H]3[C@@H]2CC[C@]2(C)[C@@H](c4ccc(=O)oc4)[C@@H](OC(=O)CCC(=O)O)[C@H]4O[C@]342)C1` showed an IC50 [3] greater than 50 mg/L and an IC50 [1] of 50 mg/L (≈ 92.1 µM).
`C[C@]12CC[C@H](O)C[C@H]1CC[C@@H]1[C@@H]2CC[C@]2(C)[C@@H](c3ccc(=O)oc3)C[C@H]3O[C@]132` [BUFOGENIN] gave an IC50 [3] of 0.076 mg/L (≈ 0.198 µM) and an IC50 [1] of 0.077 mg/L (≈ 0.2 µM).
In the case of `C[C@]12CC[C@@H](O)C[C@H]1CC[C@@H]1[C@@H]2CC[C@]2(C)[C@@H](c3ccc(=O)oc3)C[C@H]3O[C@]132`, the IC50 [3] was 43 mg/L (≈ 112 µM) and the IC50 [1] was 8.3 mg/L (≈ 21.6 µM).
In the case of `C[C@]12CC[C@H](O)C[C@H]1CC[C@@H]1[C@@H]2CC[C@]2(C)C(/C(=C/CO)CO)C[C@H]3O[C@]132` (some centres undefined), the IC50 [3] was greater than 50 mg/L and the IC50 [1] was greater than 50 mg/L.
For `CC(=O)O[C@H]1[C@H]2O[C@]23[C@@H]2CC[C@@H]4C[C@@H](OC(=O)CCC(=O)O)CC[C@]4(C)[C@H]2CC[C@]3(C)[C@H]1c1ccc(=O)oc1`, the IC50 [3] was 0.96 mg/L (≈ 1.77 µM) and the IC50 [1] was 0.85 mg/L (≈ 1.57 µM).
Work on `CC(=O)O[C@H]1CC[C@@]2(C)[C@H](CC[C@@H]3[C@@H]2CC[C@]2(C)[C@@H](c4ccc(=O)oc4)C[C@H]4O[C@]342)C1` yielded an IC50 [3] of 0.95 mg/L (≈ 2.23 µM) and an IC50 [1] of 0.32 mg/L (≈ 0.75 µM).
With `C[C@]12CC[C@H](OC(=O)CCCCCCC(=O)O)C[C@H]1CC[C@@H]1[C@@H]2CC[C@]2(C)[C@@H](c3ccc(=O)oc3)CC[C@]12O` the IC50 [3] was 0.0036 mg/L (≈ 0.00663 µM) and the IC50 [1] was 0.00075 mg/L (≈ 0.00138 µM).
Work on `COC(=O)CCCCCCC(=O)O[C@H]1CC[C@@]2(C)[C@H](CC[C@@H]3[C@@H]2CC[C@]2(C)[C@@H](c4ccc(=O)oc4)CC[C@]32O)C1` yielded an IC50 [3] of 0.094 mg/L (≈ 0.169 µM) and an IC50 [1] of 0.009 mg/L (≈ 0.0162 µM).
With `CC(=O)O[C@H]1CC[C@]2(C)C3CC[C@]4(C)[C@@H](c5ccc(=O)oc5)[C@@H](OC(C)=O)C[C@@]4(O)C3CC[C@@H]2C1` (some centres undefined) the IC50 [3] was 21 mg/L (≈ 43.2 µM) and the IC50 [1] was 7.5 mg/L (≈ 15.4 µM).
Compound `CC(=O)O[C@H]1CC[C@@]2(C)[C@H](CC[C@@H]3[C@@H]2CC[C@]2(C)[C@@H](c4ccc(=O)oc4)CC(=O)[C@]32O)C1` has an IC50 [3] of 6.4 mg/L (≈ 14.5 µM) and an IC50 [1] of 0.077 mg/L (≈ 0.174 µM).
With `CC(=O)O[C@H]1C[C@]2(O)[C@@H]3CC[C@@H]4C[C@@H](O)CC[C@]4(C)[C@H]3CC[C@]2(C)[C@H]1c1ccc(=O)oc1` [BUFOTALIN] the IC50 [3] was 0.0026 mg/L (≈ 0.00585 µM) and the IC50 [1] was 0.00034 mg/L (≈ 0.000765 µM).
In the case of `COC(=O)C/C=C/C1=CO[C@]23CCC1[C@@]2(C)CC[C@H]1[C@H]3CC[C@@H]2C[C@@H](O)CC[C@@]21C`, the IC50 [3] was 45 mg/L (≈ 109 µM) and the IC50 [1] was 9.1 mg/L (≈ 21.9 µM).
Compound `CC(=O)O[C@H]1CC[C@]2(C)C3CC[C@@]4(C)C(=C[C@H](OC(C)=O)[C@@H]4c4ccc(=O)oc4)C3CC[C@@H]2C1` (some centres undefined) has an IC50 [3] of 7.3 mg/L (≈ 15.6 µM) and an IC50 [1] of 5 mg/L (≈ 10.7 µM).
